Screening results from PubChem BioAssay.
CSC inhib = blocks cancer stem cells. cancer stem cell-like cells viability, luminescence. inhibition, % at 7.5 µM. 300,000 tested, 1.1% active. AID 2717; in the data active means inhibition above about 75%; inconclusive means no clear call, values can overlap the other calls; tested in HMLE shEcad cells
SKKanGAS inh = SKKanGAS growth inhibition. S. pyogenes SKKanGAS, kanamycin growth, BacTiter-Glo, 6 h. 300,000 tested, 1.3% active. inhibition, % at 7.5 µM;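 active means mean replicate score, as percent of positive control median, at least 50; inconclusive means mean below 50 but one replicate at or above 50; inactive means mean and every replicate below 50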;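 further: strain carries kanamycin resistance gene driven by streptokinase promoter and grows in 40 µg/ml kanamycin; loss of luminescence reflects streptokinase promoter inhibition or plain growth inhibition; 0% = median of DMSO wells and 100% = positive control at its reference dose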
Beta apoptosis = beta cell apoptosis inhibition; INS-1E cytokine-induced death, ATP luminescence, 48 h; percent of positive-control rescue, neutral wells zero; protection from apoptosis, % (concentration not given with the values); 300,000 tested, 0.8% active; AID 435005;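 active means Every replicate reaches about 75%, or at least half do and their mean reaches it too, limit read from the data; inconclusive means At least half of replicates reach the limit but their mean does not; inactive means Under half of replicates reach the limit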;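 further: 0% = cytokine-treated negative control wells and 100% = positive control rescue; higher means more ATP so stronger rescue from cytokine killing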
Calb FLC = C. albicans growth modulation with fluconazole; C. albicans CaCi-2 (fluconazole-resistant clinical isolate) + fluconazole, Alamar Blue growth, 48 h; growth inhibition, % (no concentration beside the values); 300,000 tested, 0.57% active;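 active means growth inhibition above about 58% in most replicates, limit read from the data, passing the limit was not always enough; inconclusive means exactly half the replicates above a set limit; inactive means most replicates below a set limit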;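 further: all wells also contain fluconazole at 8 µg/ml as a sub-toxic cotreatment; 0% = median of DMSO wells and 100% = median of geldanamycin control wells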
Mdm2 MdmX PPI = disrupts the human Mdm2-MdmX interaction; O15151+Q00987; SaOS-2 split-luciferase Mdm2/MdmX complementation, luminescence; inhibition, % at 8 µM; 330,000 tested, 3% active; AID 485346;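 active means inhibition of at least 50% at 8 µM in the primary screen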
T cruzi repl = blocks replication of Trypanosoma cruzi; 300,000 tested, 1.4% active; inhibition, % (test concentration not listed); AID 1885; T. cruzi beta-gal in NIH3T3, luminescence, 90 h;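 active means mean inhibition across valid replicates above about 55%, limit read from the data; inconclusive means mean below that limit but half or more replicates reach it; inactive means mean below it, under half of replicates reach it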;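 further: signal also drops with host cell toxicity which is not excluded here; 0% = plate median of DMSO wells and 100% = zero luminescence signal; higher percent means less beta-gal luminescence so fewer parasites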
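System: NIH/3T3 fibroblasts plus reporter T. cruzi. Medium: DMEM plus 2% FBS. Probe or stimulus: 5000 reporter trypomastigotes per well. Compound: single 50 nL compound addition per well in DMSO. Incubation: co-culture of at least 90 h after 3 h attachment. Detection: GalScreen β-gal luminescence, detergent lysis, 60 min. Evaluation: parasite load inhibition, %.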
Mdm2 MdmX conf = confirmation of human Mdm2/MdmX interaction inhibitors; Mdm2-MdmX binding, luminescent assay; shares compounds with Mdm2 MdmX PPI; 10,000 tested, 55% active; AID 489028; inhibition, % at 8 µM; in the data active means inhibition above about 40%
FLuc counter = counter-screen for Mdm2/MdmX inhibitors: full-length luciferase; 6,200 tested, 77% active; shares compounds with Mdm2 MdmX PPI; AID 504607; inhibition, % at 8 µM; SaOS-2 full-length luciferase counterscreen, luminescence;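 active means mean inhibition at 8 µM reaching about 37%, which flags the compound as non-specific, limit read from the data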;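 further: p53-null SaOS-2 cells with luciferase driven by a doxycycline-inducible promoter; compound on cells about two nights before reading with doxycycline added after day one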
Active calls of the source: *; u = inconclusive; x = no result shown. A selection: hits, their analogues and other compounds. The true share with any hit is near 5.7%.

SMILES	CSC inhib	SKKanGAS inh	Beta apoptosis	Calb FLC	Mdm2 MdmX PPI	T cruzi repl	Mdm2 MdmX conf	FLuc counter
CC(C)C[C@H](NC(=O)c1[nH]cnc1C(=O)N[C@@H](C)C(=O)OC(C)(C)C)C(=O)OC(C)(C)C	-1	28	3	20	63*	-1	12	x
COc1ccc(S(=O)(=O)N(C)c2nc3ccccc3n3c(CC(C)C)nnc23)cc1	-9	-7	5	2	16	34	x	x
CCSc1nc2ccccc2n1C(=O)/C=C/c1ccc(OC)c(OC)c1	9	-12	-1	u	100*	-20	99*	54*
Cc1ccc2c(c1)C(=O)N1[C@H]3c4cc(C)ccc4OC[C@@H]3[C@H](c3ccccc3)[C@]1(C)C(=O)N2	43	x	7	x	54*	x	43*	38*
Cc1cc(C)c2nc(N(CCCN(C)C)C(=O)c3ccc4c(c3)CCCC4)sc2c1	-1	6	x	10	77*	58*	34	x
C#CCOCCOCCOCCNc1nc(OC)nc(N2CCN(C(=O)[C@H](CCC(=O)O)n3cc(C(N)CO)nn3)CC2)n1 (stereo not given in full)	23	x	-4	x	24	x	x	x
O=C(Nc1ccc(Cl)c(Cl)c1)Nc1ccc(N2CCCC2)c(S(=O)(=O)Nc2ccccc2Cl)c1	60	28	12	1	93*	37	95*	21
CC(=O)Nc1ccc(NC(=O)c2nc(S(=O)(=O)Cc3ccccc3)ncc2Cl)cc1	1	12	-24	-12	46	0	x	x
O=C(N/N=C(\c1ccccc1)c1cccnc1)c1cccc(F)c1	109*	95*	108*	-5	99*	26	80*	33
Cc1ccc(-n2c(C)cc(C3N=C(N)Nc4nc5ccccc5n43)c2C)c(C)c1 (stereo not given)	13	42	14	-50	72*	34	28	x
COc1ccccc1N1CCN(C(=O)c2cccc(S(=O)(=O)N3CCCCCC3)c2)CC1	x	x	x	x	21	x	x	x
COc1ccc(C(CNC(=O)C(Cc2ccccc2)NC(N)=O)N(C)C)cc1 (stereo not given)	2	-3	-2	-1	12	-8	x	x
Cc1[nH]n(-c2ccccc2)c(=O)c1/C=N/N1C(=O)c2ccc3c4c(ccc(c24)C1=O)CC3	4	5	10	-35	26	-6	x	x
N=c1c(C(=O)NC2CCCCC2)cc2c(=O)n3ccccc3nc2n1CCc1ccccc1	-4	0	9	12	94*	30	97*	17
COc1ccc(S(=O)(=O)Nc2ccccc2OC)cc1NC(=O)c1cc2ccccc2oc1=O	5	25	2	-4	73*	-7	-52	x
Cc1c(C)c2ccc(OCC(=O)Nc3ccccn3)c(C)c2oc1=O	38	25	-6	3	88*	-4	90*	52*
CCOc1ccc(-c2nnn(CC(=O)NCc3ccc(C)cc3)n2)cc1	-4	-16	2	-13	29	1	x	x
O=[N+]([O-])c1ccc(-c2n(-c3ccccn3)c3ccccc3[n+]2-c2ccccn2)cc1	-5	-8	1	5	12	7	x	x
COc1ccc2oc(C(=O)Nc3nc(-c4ccccn4)cs3)c(C)c2c1	30	84*	12	15	60*	70*	59*	69*
CN(c1ccccc1)S(=O)(=O)c1ccc(C(=O)NNC(=O)c2ccccc2F)cc1	x	x	x	x	-14	x	x	x
O=C(Nc1nc2ccccc2s1)C1CCN(S(=O)(=O)c2cc([N+](=O)[O-])ccc2Cl)CC1	u	25	81*	12	96*	59*	87*	38*
CN(C)c1nc(N(C)C)nc(N(C#N)CN2C(=O)c3ccccc3C2=O)n1	x	-4	-23	-2	6	-21	x	x
C=CCNC(=O)c1ccc(Cn2c(=S)[nH]c3cc4c(cc3c2=O)OCO4)cc1	2	-3	5	21	60*	2	11	x
